Reference: article PMC4130904 (The Prostate, 2014)
Where “and” joins values, the source holds several entries; their conditions need not be identical. Identical values can stand only once. Non-standard residues stand in square brackets, D forms with d. Residues, ends and D or L forms follow the SMILES beside them. No end group written: not given here. *: point of attachment. X1 = C/C=C(/C)C(=O)O[C@H]1C(C)=C2[C@H]([C@@H]1OC(=O)CCCCCCC)[C@@](C)(OC(C)=O)C[C@H](OC(=O)CCCCCCCCCCCN*)[C@@]1(O)[C@H]2OC(=O)[C@@]1(C)O; A12ADT = thapsigargin analog A12ADT

How the values were obtained:
[1] = cited from earlier work
[2] = test system: LNCaP human prostate cancer xenografts; experiment: LNCaP xenograft efficacy study, comparison to docetaxel; format: in vivo, mouse; conditions: prodrug 10 nmoles IV days 0, 1, 2; docetaxel 12 mg/kg/dose IV days 0, 3, 6
Method in brief: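 Six-week-old male nude mice (n = 10/group) received subcutaneous rear-flank injections of LNCaP cells at 2.0 × 10⁶ per 100 µL of 60% Matrigel in HBSS. Prodrug was given IV at 6.8 mg/kg/dose (10 nmoles) on days 0, 1, 2. Docetaxel was given IV at 12 mg/kg/dose […] on days 0, 3, 6 for one cycle. Tumor volume (0.5236 × L × W × H) was measured weekly by calipers, and body weight was tracked.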

[3] = Body weight loss in treated LNCaP xenograft-bearing mice; format: in vivo, mouse
[4] = Tumor pharmacokinetics of prodrug activation in MCF-7 xenografts; format: in vivo, mouse
Method in brief: (§1)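 Mice were dosed IV and bled by cardiac puncture under anesthesia to give heparinized plasma; naive-mouse plasma served as control, and tissues and tumors were harvested. Samples were deproteinated in acetonitrile with 0.1% FA, with L12ADT at 1 µM as internal standard. Calibration standards ran 100pM–100 µM. Samples were analysed by reversed-phase LCMS (positive-mode MRM). Terminal t1/2 came from the terminal slope of log-linear concentration–time plots.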

[5] = Plasma pharmacokinetics of prodrugs and active drug after IV dosing; format: in vivo, mouse
Method in brief: as §1

[6] = Hydrolysis of prodrugs in mouse plasma ex vivo; format: in vitro ADME; conditions: 100 µM prodrug, 37°C, 24 hrs
Method in brief: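 Plasma was taken by intra-cardiac puncture from fully anesthetized mice. Prodrugs were added at 100 µM final and incubated at 37°C for 24 hrs with shaking. Active drug (A-, S-, E-12ADT) was measured by LCMS at 0 and 24hrs.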

FAP = biological target: T1, FAP (Homo sapiens, UniProt Q12884); experiment: FAP-mediated hydrolysis of prodrugs ex vivo; format: biochemical
T1 sequence (Q12884 26-760 limits assumed): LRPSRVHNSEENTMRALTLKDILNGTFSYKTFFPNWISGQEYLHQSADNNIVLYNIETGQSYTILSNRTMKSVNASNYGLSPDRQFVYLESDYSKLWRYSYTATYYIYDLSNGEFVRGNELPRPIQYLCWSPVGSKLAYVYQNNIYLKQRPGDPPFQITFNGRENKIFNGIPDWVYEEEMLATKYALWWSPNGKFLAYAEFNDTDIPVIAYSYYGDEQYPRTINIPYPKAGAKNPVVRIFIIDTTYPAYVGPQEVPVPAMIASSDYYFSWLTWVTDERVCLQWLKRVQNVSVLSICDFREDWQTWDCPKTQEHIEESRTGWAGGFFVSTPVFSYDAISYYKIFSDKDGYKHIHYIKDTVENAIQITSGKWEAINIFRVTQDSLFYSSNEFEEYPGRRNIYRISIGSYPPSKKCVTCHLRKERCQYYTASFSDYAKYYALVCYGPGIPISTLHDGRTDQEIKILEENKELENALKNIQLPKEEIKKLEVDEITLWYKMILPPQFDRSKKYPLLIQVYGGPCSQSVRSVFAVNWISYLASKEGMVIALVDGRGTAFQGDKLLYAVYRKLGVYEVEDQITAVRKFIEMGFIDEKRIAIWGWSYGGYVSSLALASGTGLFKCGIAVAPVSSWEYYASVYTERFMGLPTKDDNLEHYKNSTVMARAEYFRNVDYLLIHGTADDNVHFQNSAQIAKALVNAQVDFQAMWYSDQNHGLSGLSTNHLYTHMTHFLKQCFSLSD
Method in brief: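 Recombinant FAP was expressed in Schneider's S2 cells and purified from the culture supernatant. Prodrugs at […] were held in FAP buffer (100mM NaCl, 100mM Tris, pH 7.8) with 10% DMSO, with or without 200nM FAP, at 37°C for 24hrs with shaking. Active drug (A-, S-, E-12ADT) was measured by LCMS at 0, 4 and 24hrs.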

Compound: C/C=C(/C)C(=O)O[C@H]1C(C)=C2[C@H]([C@@H]1OC(=O)CCCCCCC)[C@@](C)(OC(C)=O)C[C@H](OC(=O)CCC)[C@@]1(O)[C@H]2OC(=O)[C@@]1(C)O [TG, Thapsigargin]
- therapeutic benefit at the maximally-tolerated dose (MTD) [1]: no therapeutic benefit

Compound: CC(=O)O[C@@]12CO[C@@H]1C[C@H](O)[C@@]1(C)C(=O)[C@H](O)C3=C(C)[C@@H](OC(=O)[C@H](O)[C@@H](NC(=O)OC(C)(C)C)c4ccccc4)C[C@@](O)([C@@H](OC(=O)c4ccccc4)[C@H]21)C3(C)C [docetaxel]
- anti-tumor effect against LNCaP xenografts [2]: comparable anti-tumor effect
- recovery of body weight ([3]; over the course of the experiment): did not recover
- total body weight lost following therapy ([3]; prodrug IV days 0, 1, 2, docetaxel IV days 0, 3, 6): ~ 30% and 30%

Compound: C/C=C(/C)C(=O)O[C@H]1C(C)=C2[C@H]([C@@H]1OC(=O)CCCCCCC)[C@@](C)(OC(C)=O)C[C@H](OC(=O)CCCCCCCCCCCNC(=O)[C@H](CO)NC(=O)[C@H]1CCCN1C(=O)CNC(=O)[C@@H](NC(=O)[C@H](CCC(=O)O)NC(=O)CNC(=O)[C@H](CCCNC(=N)N)NC(=O)[C@@H](N)CCC(=O)O)[C@@H](C)O)[C@@]1(O)[C@H]2OC(=O)[C@@]1(C)O [ERGETGp-S12ADT] (H-ERGETG[dP]S-X1; N-terminus assumed)
- active species detectable in tumors [4]: only 12ADT is detectable
- total active drug concentration in tumor, fold lower than from ERGETGP-S12ADT [4]: ~ 7 fold
- 12ADT levels in mouse plasma as part of total administered dose ([5]; in vivo after IV dosing): < 0.01%
- Cmax ([5]; mouse, plasma, iv): 35 to 40 µM
- Tmax ([5]; mouse, plasma, iv): ≤ 1 h
- half-life ([5]; mouse, plasma, iv, half-life (t1/2) in mouse plasma, full-length prodrug, single IV dose): 4 to 5 h
- clearance from circulation ([5]; single IV dose): almost entirely cleared from circulation by 24 hrs
- active drug generation in mouse plasma ex vivo [6]: no active drug generated

Compound: ASGPAGP-A12ADT: FAP-activated prodrug: peptide ASGPAGP coupled to thapsigargin analog A12ADT
- active drug (S- or A12ADT) released in the presence of FAP (FAP; 200nM FAP, FAP buffer pH 7.8, 37°C, up to 24hrs, LCMS): 2 µM
- stability in the absence of FAP (FAP; FAP buffer without FAP, data not shown): completely stable
